Results on ten compounds are retold here after ChEMBL document CHEMBL4118140, “Synthesis and in vitro evaluation of homoisoflavonoids as potent inhibitors of nitric oxide production in RAW-264.7 cells” (Bioorg Med Chem Lett, 2018).

Activity calls are given as the source filed them. The calls are words filed in the database; no cut-off is given here.

A word on the inhibition: it is the relative decrease from the control value, in per cent. What is called IC50 is the concentration that gives 50% inhibition.

The subject of series [1] is RAW264.7. As to the kind of experiment: Antiinflammatory activity in mouse RAW264.7 cells assessed as reduction in LPS-induced NO production at 1 uM after 18 hrs by Griess assay relative to control. The series is classed as functional. Particulars: RAW264.7, 18 h. The method in brief: (§1)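 RAW 264.7 macrophages were stimulated with LPS together with test compound at 0.1, 1, 10, 25, 50 and 100 (six levels), with L-NMMA as the reference inhibitor. NO production was measured and expressed as % of the LPS-only control, with inhibition = 100 − that value. Results are mean ± SEM, n = 3, and IC50 came from the concentration series.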
On the technique in general: Griess reagent forms a coloured azo dye with nitrite.

Series [2] deals with RAW264.7. As to the kind of experiment: Antiinflammatory activity in mouse RAW264.7 cells assessed as reduction in LPS-induced NO production at 10 uM after 18 hrs by Griess assay relative to control. The series is classed as functional. Particulars: RAW264.7, 18 h. The essentials: as §1
In series [3] the test system is RAW264.7. As to the kind of experiment: Antiinflammatory activity in mouse RAW264.7 cells assessed as reduction in LPS-induced NO production after 18 hrs by Griess assay. It counts as functional, cell-based. The settings on record: RAW264.7, 18 h. The method in brief:
as §1

The nature of series [4]: Cytotoxicity against mouse RAW264.7 cells assessed as cell viability at 1 uM after 24 hrs by CellTiter96 AQueous one solution cell proliferation assay (reference value: 100 +/- 2.4%). The settings on record: read-out: Activity. The series is classed as cell-based.
Series [5] in a line: Cytotoxicity against mouse RAW264.7 cells assessed as cell viability at 10 uM after 24 hrs by CellTiter96 AQueous one solution cell proliferation assay (reference value: 100 +/- 2.4%). The settings on record: read-out: Activity. It counts as cell-based.
Series [6] is described as follows: Cytotoxicity against mouse RAW264.7 cells assessed as cell viability at 50 uM after 24 hrs by CellTiter96 AQueous one solution cell proliferation assay (reference value: 100 +/- 2.4%). The settings on record: read-out: Activity. It counts as cell-based.
A short description of series [7]: Cytotoxicity against mouse RAW264.7 cells assessed as cell viability at 100 uM after 24 hrs by CellTiter96 AQueous one solution cell proliferation assay (reference value: 100 +/- 2.4%). The series is classed as cell-based. The settings on record: read-out: Activity.
Series [8] concerns RAW264.7. As to the kind of experiment: Inhibition of iNOS expression in LPS-stimulated mouse RAW264.7 cells at 10 uM after 18 hrs by Western blot method. It counts as functional, cell-based.
Series [9] has as its system RAW264.7. Description: Effect on beta-actin expression in LPS-stimulated mouse RAW264.7 cells at 10 uM after 18 hrs by Western blot method. It counts as cell-based. Particulars: raw264.7, 18 h. A general note: A western blot detects proteins with antibodies after separation by electrophoresis.

Consider `COc1cc(O)c2c(c1)OCC(Cc1ccccc1O)C2=O` (centres undefined), for which the inhibition at 1 µM with RAW264.7 [1] is 2.8%. Also, in the series on RAW264.7 [2], the inhibition at 10 µM came out at 38%. Also, in the series with RAW264.7 [3], the IC50 came out at 12.4 µM. Besides, the viability at 24 h, 1 µM in series [4] was determined as 97.7%. Also, the viability at 24 h, 10 µM in series [5] is 81.1%. Further, in [6], the viability at 24 h, 50 µM was determined as 34.2%. Also, the viability at 24 h, 100 µM in [7] worked out at 12.5%.
As to `COc1cc2c(c(O)c1OC)C(=O)C(Cc1ccccc1O)CO2` (racemic), the inhibition at 1 µM in the series with RAW264.7 [1] was -11.8%. The inhibition at 10 µM with RAW264.7 [2] amounted to 34.1%. In addition, the IC50 in the series with RAW264.7 [3] stood at 12.2 µM. For the same compound, the viability at 24 h, 1 µM in series [4] came out at 97.6%. Moreover, the viability at 24 h, 10 µM in [5] is 96.7%. Also, in [6], the viability at 24 h, 50 µM came to 41.1%. Besides, the viability at 24 h, 100 µM in series [7] amounted to 15.5%.
On to `COc1cc(OC)c2c(c1)OCC(Cc1ccccc1O)C2=O` (racemic), for which the inhibition at 1 µM with RAW264.7 [1] is -2.8%. The inhibition at 10 µM with RAW264.7 [2] was found to be 20.5%. For the same compound, the IC50 with RAW264.7 [3] came out at 14.2 µM. The viability at 24 h, 1 µM in [4] amounted to 98.6%. Further, the viability at 24 h, 10 µM in series [5] was 165%. Moreover, the viability at 24 h, 50 µM in [6] was 55.2%. Also, in series [7], the viability at 24 h, 100 µM was 41.3%.
In the case of `COc1ccc2c(c1)OC/C(=C\c1ccccc1O)C2=O`, the inhibition at 1 µM with RAW264.7 [1] amounted to 28.4%. The inhibition at 10 µM in the series on RAW264.7 [2] came to 91.4%. For the same compound, in the series on RAW264.7 [3], the IC50 was found to be 1.75 µM. Further, in series [4], the viability at 24 h, 1 µM was 102%. In addition, the viability at 24 h, 10 µM in [5] was found to be 97.7%. In addition, the viability at 24 h, 50 µM in [6] was 11%. For the same compound, the viability at 24 h, 100 µM in series [7] turned out to be 11.1%. Moreover, the “iNOS expression inhibition (active/inactive)” value in the series with RAW264.7 [8] is “Active”. Moreover, the Activity result in the series with RAW264.7 [9] is on record as “Non-Toxic”.
Turning to `COc1cc2c(c(OC)c1OC)C(=O)C(Cc1ccccc1O)CO2` (racemic), in the series with RAW264.7 [1], the inhibition at 1 µM was -24.6%. Further, in the series on RAW264.7 [2], the inhibition at 10 µM is 15.9%. The IC50 in the series with RAW264.7 [3] came to 13.4 µM. Moreover, the viability at 24 h, 1 µM in series [4] amounted to 89.6%. In [5], the viability at 24 h, 10 µM came out at 87.2%. Moreover, the viability at 24 h, 50 µM in [6] was determined as 58.7%. Further, the viability at 24 h, 100 µM in series [7] amounted to 44%.
In the case of `CNC(=N)NCCC[C@H](N)C(=O)O` [TILARGININE], the inhibition at 1 µM with RAW264.7 [1] was -12.5%. The inhibition at 10 µM in the series on RAW264.7 [2] came out at 14.2%. In addition, in the series on RAW264.7 [3], the IC50 worked out at 16.1 µM.
For the compound `COc1ccc2c(c1)OCC(Cc1ccccc1O)C2=O` (centres undefined), the inhibition at 1 µM in the series on RAW264.7 [1] was determined as 9.2%. In addition, the inhibition at 10 µM in the series on RAW264.7 [2] is 19.7%. In addition, the IC50 in the series with RAW264.7 [3] was determined as 14.2 µM. Moreover, the viability at 24 h, 1 µM in series [4] was 152%. Further, in [5], the viability at 24 h, 10 µM is 118%. For the same compound, the viability at 24 h, 50 µM in series [6] was 49.4%. Besides, the viability at 24 h, 100 µM in [7] is 31.5%.
For `COc1cc(OC)c2c(c1)OC/C(=C\c1ccccc1O)C2=O`, the inhibition at 1 µM with RAW264.7 [1] is 38.5%. Further, in the series with RAW264.7 [2], the inhibition at 10 µM is 97.2%. Moreover, the IC50 in the series on RAW264.7 [3] was found to be 1.26 µM. The viability at 24 h, 1 µM in series [4] is 108%. Besides, the viability at 24 h, 10 µM in [5] is 114%. The viability at 24 h, 50 µM in series [6] turned out to be 13.3%. The viability at 24 h, 100 µM in series [7] came out at 11.7%. For the same compound, the “iNOS expression inhibition (active/inactive)” value in the series with RAW264.7 [8] was “Active”. For the same compound, the Activity result with RAW264.7 [9] is “Non-Toxic”.
Regarding `COc1cc2c(c(OC)c1OC)C(=O)/C(=C/c1ccccc1O)CO2`, in the series with RAW264.7 [1], the inhibition at 1 µM was determined as 16.2%. The inhibition at 10 µM in the series on RAW264.7 [2] amounted to 83%. Besides, the IC50 with RAW264.7 [3] came out at 2.91 µM. In series [4], the viability at 24 h, 1 µM amounted to 94.6%. The viability at 24 h, 10 µM in series [5] worked out at 93.4%. For the same compound, the viability at 24 h, 50 µM in series [6] stood at 11.8%. The viability at 24 h, 100 µM in series [7] came out at 10.9%. The “iNOS expression inhibition (active/inactive)” value in the series on RAW264.7 [8] was “Active”. Moreover, the Activity entry with RAW264.7 [9] is listed as “Non-Toxic”.
`COc1cc(O)c2c(c1)OC/C(=C\c1ccccc1O)C2=O`: the inhibition at 1 µM in the series on RAW264.7 [1] worked out at 21.1%. Further, the inhibition at 10 µM with RAW264.7 [2] stood at 92.5%. Also, in the series with RAW264.7 [3], the half-maximal inhibitory concentration (IC50) was 2.09 µM. The viability at 24 h, 1 µM in series [4] is 94%. In addition, in [5], the viability at 24 h, 10 µM turned out to be 97%. Besides, in series [6], the viability at 24 h, 50 µM was found to be 10.7%. In addition, the viability at 24 h, 100 µM in [7] worked out at 11%. The “iNOS expression inhibition (active/inactive)” value in the series with RAW264.7 [8] is “Active”. In the series with RAW264.7 [9], the Activity entry is on record as “Non-Toxic”.
